A selection: hits, their analogues and other compounds. The true share with any hit is near 2.4%.
CTSL1 counter: cathepsin L1 inhibition, PFM18AAP counter-screen; inhibition, % at 5.96 µM; actives 0.49% (n = 300,000); recombinant F. hepatica cathepsin L1, Z-Leu-Arg-MCA fluorescence;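 active = inhibition above the mean of all tested compounds plus 3 SD, set per screening campaign, cut at about 17% in these data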
pCIP destab: lowers stability of the mouse p/CIP coactivator protein. AID 1984. Q05BA5. F442A p/CIP-EGFP cells, EGFP fluorescence, 16 h. decrease of EGFP signal, % at 10 µM. actives 0.01% (n = 290,000);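 active = EGFP signal decrease of at least 30% at 10 µM or well 3 SD below plate mean, unless failing retest; inactive = the rest, including hits failing retest or dose response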
H9c2 protect: protects H9c2 cardiomyocytes from peroxide injury; actives 0.63% (n = 360,000); protection from H2O2 cell death, % at 20 µM; H2O2 injury protection, ATPLite, 2 h;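 active = compounds giving at least 50% protection of heart cells from peroxide-induced death in the single-dose screen, raw or plate-pattern-corrected value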
JMJD2C inh: inhibitors of human GASC-1 (JMJD2C) demethylase. Q9H3R0. GST-JMJD2C(1-420) H3K9me3 demethylation, DELFIA europium. inhibition, % at 2.35 µM. actives 0.069% (n = 330,000);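 active = more than half of a compound's replicate wells show inhibition beyond 50%, single wells judged on their own value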;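 also: signal counts dimethyl H3K9 product captured on neutravidin plate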
T cruzi inh: blocks replication of Trypanosoma cruzi; T. cruzi beta-gal in NIH3T3, luminescence, 90 h; inhibition, % (no concentration beside the values); actives 1.4% (n = 300,000); AID 1885;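 active = mean inhibition across valid replicates above about 55%, limit read from the data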;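 also: signal also drops with host cell toxicity which is not excluded here; higher percent means less beta-gal luminescence so fewer parasites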
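Incubation – ≥90 h infection period, 3 h prior cell attachment · System – NIH/3T3 fibroblasts plus reporter T. cruzi · Doses – compound pinned at 50 nL/well, DMSO · Read-out basis – percent inhibition of parasite-derived β-gal signal · Signal – luminescent β-galactosidase signal after 60 min lysis · Also added – 5000 T. cruzi trypomastigotes/well · Medium – Low-serum DMEM with 2% FBS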
PP5 inh: blocks human protein phosphatase 5 activity. purified PP5c, OMFP substrate fluorescence. inhibition, % at 6.7 µM. P53041. AID 1987. actives 0.18% (n = 320,000);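 active = inhibition above the campaign's mean inhibition across all tested compounds plus 3 SD, cut at about 9.5% in these data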
Target sequence (P53041 whole entry, looked up): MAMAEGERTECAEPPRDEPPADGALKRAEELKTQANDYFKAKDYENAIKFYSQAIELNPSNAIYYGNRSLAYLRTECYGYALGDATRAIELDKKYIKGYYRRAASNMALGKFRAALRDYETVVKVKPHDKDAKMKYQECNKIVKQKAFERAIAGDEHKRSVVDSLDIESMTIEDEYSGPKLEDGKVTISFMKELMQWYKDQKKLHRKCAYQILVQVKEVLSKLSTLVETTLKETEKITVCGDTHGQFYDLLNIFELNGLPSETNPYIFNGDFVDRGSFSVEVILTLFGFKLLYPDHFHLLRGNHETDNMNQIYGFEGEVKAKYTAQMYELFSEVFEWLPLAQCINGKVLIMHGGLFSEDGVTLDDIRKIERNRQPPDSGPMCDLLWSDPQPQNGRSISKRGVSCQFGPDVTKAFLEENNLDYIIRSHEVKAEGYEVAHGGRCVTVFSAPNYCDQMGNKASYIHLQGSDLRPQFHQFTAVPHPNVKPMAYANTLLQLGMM
Large screens that a line does not name were inactive.

COCc1ccc(CN2CCCC(CCC(=O)NCc3cccc(OC)c3)C2)o1 (stereo not drawn)	T cruzi inh 59.1
O=C(Nc1cc(S(=O)(=O)N2CCOCC2)ccc1N1CCCCC1)c1cc(-c2ccccn2)nc2ccccc12	H9c2 protect 64.0
CC(C)(C)C(=O)Cn1c(=N)n(Cc2ccccc2Cl)c2ccccc21	T cruzi inh 57.4
CC1Cc2ccccc2N1C(=O)c1cc2c(=O)n3ccccc3nc2n1C (stereo not drawn)	H9c2 protect 66.1
NC(=S)N=Nc1c(O)[nH]c2ccccc12	none
CC(C)C[C@H](NC(=O)c1nc[nH]c1C(=O)NCCCCCNC(=O)OC(C)(C)C)C(=O)OC(C)(C)C	PP5 inh 9.9
CCC1(c2ccc(F)cc2)NC(=O)NC1=O (stereo not drawn)	none
COC(=O)[C@]1(C)N[C@H](CN(C)C(=O)Nc2ccccc2)[C@@H]2C(=O)N(C)C(=O)[C@@H]21	none (no result: CTSL1 counter, pCIP destab, T cruzi inh, PP5 inh)
Cc1ccc(C)c(N(CC(=O)NC2CCCC2)C(=O)c2csnn2)c1	none
O=C(CCC1CCCN(C(=O)c2ccc3c(c2)OCO3)C1)NCc1ccc(F)c(F)c1 (stereo not drawn)	none
CCc1ccc2[nH]c(=O)c(CN(Cc3ccco3)S(=O)(=O)c3ccc4c(c3)OCCO4)cc2c1	none
Cc1ccc(-c2csc3nc[nH]c(=S)c23)cc1C	H9c2 protect 80
COc1ccc(-c2ccc(N)cn2)cn1	none (no result: CTSL1 counter, pCIP destab, T cruzi inh)
CN(CCOc1ccc(Cl)cc1)C(=O)C1CCN(C(=O)c2ccc(Cl)cc2)CC1	none
Cc1c(N=Cc2cc3c(cc2[N+](=O)[O-])OCO3)cccc1[N+](=O)[O-]	H9c2 protect 72.5 (no result: pCIP destab)
COc1ccc(Cl)cc1C(Nc1cccnc1)c1ccc2cccnc2c1O (stereo not drawn)	T cruzi inh 71.9
CCOP(=O)(OCC)c1nc(-c2cccc3ccccc23)oc1NCc1ccc(OC)cc1	T cruzi inh 57
Cc1ccccc1NC(=O)COC(=O)CCc1nc2ccccc2c(=O)[nH]1	H9c2 protect 65
CC(OC(=O)CCC(=O)c1ccc(Cl)s1)C(=O)NC1(C#N)CCCCC1 (stereo not drawn)	none (no result: CTSL1 counter, pCIP destab, T cruzi inh)
Cc1nc(Nc2ccncc2)c2oc3ccccc3c2n1	T cruzi inh 73
COc1cccc(CN2CCCC(CNC(=O)c3ccc(F)cc3)C2)c1OC (stereo not drawn)	T cruzi inh 68
Cc1ccccc1OCc1n(CC(=O)OC2CC(C)CCC2C(C)C)c2ccccc2[n+]1C (stereo not drawn)	T cruzi inh 65.5
O=C1CCC(C(=O)N2CCCC(Nc3ccc(F)cc3)C2)=NN1 (stereo not drawn)	none
CCOc1ccc(NC(=O)CN(C)C(=O)c2ccc(-c3ccc(C(C)=O)cc3)o2)cc1OCC	none (no result: pCIP destab)
O=C(CC1OC(=O)c2ccccc21)NNC(=O)c1ccc(F)cc1 (stereo not drawn)	none (no result: CTSL1 counter, pCIP destab, T cruzi inh)
Brc1ccc(-c2csc(N3CCCCCC3)n2)cc1	none
C/C(CC(=O)Nc1cccc(C(F)(F)F)c1)=N\NC(=O)c1cnccn1	none
O=C(NCc1ccco1)C(c1ccncc1)N(C(=O)Cc1cccs1)c1ccccc1 (stereo not drawn)	none
O=C(COC(=O)c1ccncc1)Nc1cccc2ccccc12	none (no result: CTSL1 counter, pCIP destab, T cruzi inh, PP5 inh)
CCOc1ccccc1C(=O)N[C@H](C(=O)Nc1nc2c(s1)CCCC2)C(C)C	T cruzi inh 68.5
COc1ccc(C(=O)NC2CCCc3ccccc32)c(OC)c1OC (stereo not drawn)	none
O=C(Nc1nc2c(s1)CCCC2)Oc1ccccc1	CTSL1 counter 28.4
O=C(Oc1ccc(NC2=C(Cl)C(=O)c3ccccc3C2=O)cc1)c1ccc([N+](=O)[O-])cc1	T cruzi inh 63.3 (no result: CTSL1 counter, PP5 inh)
CN(C)CCCn1c(=O)n(CCc2ccccc2)c(=O)c2c3c(sc21)CCCCC3	T cruzi inh 60.8
CN(C)S(=O)(=O)c1ccc(NC(=O)CSc2nnc(-c3ccco3)o2)cc1	none (no result: CTSL1 counter, pCIP destab, T cruzi inh, PP5 inh)
CS(=O)(=O)c1ccc(NC(=O)C2CCCN(C(=O)c3ccc(Cl)cc3)C2)cc1 (stereo not drawn)	none (no result: CTSL1 counter, pCIP destab, T cruzi inh)
Cc1ccc(OCCOC(=O)CCc2nc3ccccc3c(=O)[nH]2)cc1	H9c2 protect 55
Cc1ccc(C(C)C)c(OCc2ccc(C(=O)N/N=C/c3ccc(O)cc3O)cc2)c1	H9c2 protect 57.1
CCCCN(CCCC)S(=O)(=O)c1ccc(NC(=O)c2cccs2)cc1	T cruzi inh 56
CSCC[C@H](NC(=O)OC(C)(C)C)c1nnc(SCC(=O)Nc2ccc(C)cc2C)o1	CTSL1 counter 68.4
CCC(CC)C(=O)N(C)c1c(C)nc2c(OCc3ccc(OC(F)F)cc3)cccn12	none (no result: CTSL1 counter, pCIP destab, JMJD2C inh, T cruzi inh, PP5 inh)
O=C(CNC(=O)c1ccc(Cl)cc1)NNc1c(F)c(F)cc(F)c1F	none (no result: CTSL1 counter, pCIP destab, T cruzi inh, PP5 inh)
CCc1ccc(C(=O)NNC(=O)CCc2nc3ccccc3c(=O)[nH]2)cc1	none (no result: pCIP destab)
O=c1c2ccccc2nc(/C=C/c2cccc([N+](=O)[O-])c2)n1CCO	none
CCOC(=O)c1ccc(Nc2ncnc3ccc(C)cc23)cc1	none
CC1C(=O)N(Cc2cn(CCC3OCCCO3)nn2)CCS(=O)(=O)N1Cc1ccc(-c2ccncc2)cc1 (stereo not drawn)	none (no result: CTSL1 counter, pCIP destab, JMJD2C inh, T cruzi inh, PP5 inh)
CCc1ccc(CN2CCCC(CNC(=O)c3cccc(OC)c3OC)C2)cc1 (stereo not drawn)	T cruzi inh 61
O=C(CSc1ccc2ccccc2n1)N/N=C/c1ccccc1O	H9c2 protect 55 (no result: CTSL1 counter, PP5 inh)
O=C(/C=C/c1ccc([N+](=O)[O-])cc1)Oc1ccc(/C=N/NC(=O)c2ccncc2)cc1	T cruzi inh 55
CN(C)S(=O)(=O)c1ccc(C(=O)OCc2nnc(-c3ccccc3)o2)cc1	none
Cc1ccc(C(=O)Nc2nc(-c3ccccn3)cs2)cc1S(=O)(=O)N1CCOCC1	H9c2 protect 73.4 (no result: CTSL1 counter, pCIP destab, T cruzi inh)
CCSC1=NC2(CCCCC2)Nc2sc3c(c21)CCCC3	T cruzi inh 55.5
O=C(CCc1nc2ccccc2c(=O)[nH]1)OCc1cccc(C(F)(F)F)c1	none
C[C@@H]1CN([C@H](C)CO)C(=O)CCCn2cc(nn2)CO[C@H]1CN(C)C(=O)Nc1ccccc1	none (no result: CTSL1 counter, pCIP destab, JMJD2C inh, T cruzi inh, PP5 inh)
Cc1c(OC(C)C(=O)NCc2ccccn2)ccc2c3c(c(=O)oc12)CCCC3 (stereo not drawn)	none
Cc1[nH]c2ccccc2c1SCc1nnc(SCc2ccc(Cl)cc2)n1C	T cruzi inh 59
O=C(Nc1cccc(-c2nc3cccnc3s2)c1)c1ccco1	H9c2 protect 70.0
c1ccc(C(c2ccccc2)c2noc(CN3CCC(c4ccncc4)CC3)n2)cc1	T cruzi inh 60.7
Cn1ncc(Cl)c1C(=O)N/N=C/c1ccccn1	H9c2 protect 50.9
COc1ccc(CNC(=O)c2ccc(S(=O)(=O)NCc3ccco3)cc2)cc1	none (no result: CTSL1 counter, pCIP destab, JMJD2C inh, T cruzi inh)
CSCC[C@H](NC(=O)OC(C)(C)C)c1nnc(SCC(N)=O)o1	none
O=C(N/C(=C/c1ccc([N+](=O)[O-])cc1)C(=O)N1CCCC1)c1ccccc1	none
CC(C)NC(=O)c1sc2nc3c(c(-c4cccs4)c2c1N)CN(C)CC3	T cruzi inh 56.5
COc1cccc(OCc2nn3c(=O)c(-c4ccccc4)nnc3s2)c1	none (no result: CTSL1 counter, PP5 inh)
Cc1nn(Cc2ccc(Cl)c(Cl)c2)c(C)c1NC(=O)c1cn(-c2ccccc2)nc1-c1ccccc1	T cruzi inh 60.7

From PubChem
